Bioassay records from PubChem BioAssay.
MT1-MMP act inh = blockers of MT1-MMP proenzyme processing, primary screen, HT1080 RFP-PRO-GFP cells, GFP/RFP fluorescence. Matrix metalloproteinase-14 (Homo sapiens), P50281. GFP/RFP ratio fluorescence, overnight; percent of plate control window, DMSO zero. actives 0.061% (n = 360,000). GFP/RFP ratio change, % at 20 µM;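 active = GFP/RFP ratio change of at least 30% with cell ATP level not reduced by more than half and red fluorescence within 50% of control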
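Read-out: GFP/RFP fluorescence ratio; Test system: RFP-PRO-GFP reporter HT1080 cells; Compound dosing: single-point 20 µM compound, 1% DMSO; Times: overnight compound exposure at 37 °C.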
Efflux pump mplx = inhibitors of Candida efflux pumps in yeast, primary screen, S. cerevisiae, Nile Red, multiplex. S. cerevisiae Candida pump triplex. inhibition, % at 10 µM. actives 0.44% (n = 330,000);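 active = plate passing quality check with inhibition over a set limit, or well fluorescence over plate mean plus 4 SD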;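 also: Nile Red retained in pooled yeast measured as flow cytometry median fluorescence; higher means more Nile Red kept so more efflux inhibition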
sPLA2-III inh = human group III sPLA2 inhibitors, primary screen, biochemical, QFRET, BODIPY PC-A2 liposome substrate | QFRET BODIPY PC-A2 liposome hydrolysis, fluorescence | Group 3 secretory phospholipase A2 (Homo sapiens), Q9NZ20 | AID 743126, 2013 | actives 0.56% (n = 370,000) | inhibition, % at 12.2 µM;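 active = inhibition above mean plus 3 SD of compounds lying within the high and low control bounds, cut at about 19% in these data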
Target sequence (Q9NZ20 whole entry, looked up): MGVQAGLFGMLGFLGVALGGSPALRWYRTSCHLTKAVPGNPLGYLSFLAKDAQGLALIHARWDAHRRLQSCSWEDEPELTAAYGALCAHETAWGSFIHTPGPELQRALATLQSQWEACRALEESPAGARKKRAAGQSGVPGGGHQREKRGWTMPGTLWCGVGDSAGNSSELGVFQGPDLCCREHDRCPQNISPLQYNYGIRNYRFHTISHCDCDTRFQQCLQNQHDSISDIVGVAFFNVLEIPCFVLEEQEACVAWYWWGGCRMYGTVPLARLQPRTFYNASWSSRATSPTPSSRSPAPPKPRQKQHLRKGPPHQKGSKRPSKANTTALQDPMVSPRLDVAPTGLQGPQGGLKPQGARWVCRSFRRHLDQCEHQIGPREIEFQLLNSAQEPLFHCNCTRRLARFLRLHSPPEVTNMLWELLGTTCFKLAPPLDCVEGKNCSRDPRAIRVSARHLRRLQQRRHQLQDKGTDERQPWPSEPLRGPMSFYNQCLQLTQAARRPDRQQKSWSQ
TAG inh = inhibitors of triacylglycerol accumulation, primary screen, cell-based, uHTS, fluorescence, H9c2. H9c2 cells, Nile Red lipid (TAG) fluorescence; cells loaded with 200 µM oleic acid. inhibition, % at 12.5 µM. actives 0.66% (n = 230,000). AID 651582, 2012;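 active = pattern-corrected inhibition of lipid staining of at least 50% with the nuclear-stain viability signal not falling by more than 50%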
H9c2 TAG conf = triacylglycerol accumulation inhibitors, retest, confirmation, cell-based, single concentration, Nile Red fluorescence, H9c2. shares compounds with TAG inh. H9c2 lipid accumulation; cells loaded with 200 µM oleic acid. inhibition, % at 12.5 µM. actives 71% (n = 990);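 active = mean inhibition across replicates of 40% or more; inactive = mean inhibition below 40%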
Numbers stand for hits; . = inactive; / = no result given. A selection: hits, their analogues and other compounds. The true share with any hit is near 1.3%.

SMILES | MT1-MMP act inh | Efflux pump mplx | sPLA2-III inh | TAG inh | H9c2 TAG conf
Cc1cc(C)c(OCCCn2ccnc2)c(C)c1 | . | . | . | / | /
CCOC(=S)SCC(=O)Nc1nccs1 | . | . | . | . | /
COc1ccc(C(C(=O)NC(C)(C)C)N(Cc2cccnc2)C(=O)CCC(=O)Nc2cc(C)on2)cc1 (configuration not stated) | . | . | . | / | /
CCOc1ccc(C(=O)NC(=S)Nc2cccc(S(=O)(=O)NC3=NCCC3)c2)cc1 | . | . | . | 51 | 57
O=C1CCC([N+](=O)[O-])C(c2ccc(-c3ccccc3)cc2)N1 (configuration not stated) | . | . | . | . | /
O=C1C(NS(=O)(=O)c2ccccc2)=C(N2CCN(c3ccc(F)cc3)CC2)C(=O)c2ccccc21 | . | . | . | . | /
CC(Sc1nc(NCc2ccccc2)nc(N2CCOCC2)n1)C(=O)Nc1ccccc1 (configuration not stated) | . | . | . | 70.0 | 46.6
COc1ccc(C(=O)Nc2sc3c(c2C(=O)NCc2ccco2)CCCC3)cc1OC | . | . | . | 65.6 | 51.8
O=C(NCCC1=CCCCC1)C1CCN(C(=O)Nc2ccccc2)CC1 | . | . | . | 50.8 | .
COc1ccc(CC(=O)N(Cc2ccccc2)c2ccccc2C(=O)Nc2cc(OC)ccc2OC)cc1 | / | / | . | / | /
Cc1ccc(-n2nc(C)c3c(C)c(CCC(=O)Nc4ccc(CN5CCCC5)cc4)c(C)nc32)cc1 | / | . | . | 65.1 | 59.1
CCCC(=O)Nc1c2c(nn1-c1cccc(C)c1C)CS(=O)(=O)C2 | . | . | . | / | /
COc1ccc(NC(=O)N(C)[C@H]2C[C@H]3c4[nH]c5ccc(-c6ccc7c(c6)OCO7)cc5c4CCN3C[C@H]2[C@H](C)O)cc1 | . | / | . | 60 | 66
COc1ccc(OC)c(NC(=O)C2(C)CCN2C(=O)C2(c3ccc(Cl)cc3)CCC2)c1 (configuration not stated) | . | / | . | . | /
C(=N\Nc1nc(-c2ccccc2)cs1)/c1ccncc1 | . | . | . | . | /
CC(=O)OCC(=O)[C@@]1(O)CC[C@H]2[C@@H]3CCC4=CC(=O)C=C[C@]4(C)[C@H]3C(=O)C[C@@]21C | . | . | . | / | /
Cc1c(CC(=O)N2CCC(O)CC2)c(=O)oc2cc3c(cc12)CCC1(CCCCC1)O3 | . | / | . | . | /
O=C(Nc1ccc(-c2csc(Nc3ccccc3)n2)cc1)c1cccc(C(F)(F)F)c1 | . | . | . | 75.1 | 83.0
Cc1ccc2[nH]c(-c3ccccc3)cc(=O)c2c1 | . | . | . | 53 | 58
CCCCN(C)C(=O)c1ccc(Nc2nc(C(N)Cc3ccc(C(F)(F)F)cc3)cs2)nc1 (configuration not stated) | . | / | . | 55.8 | 71.1
Oc1ccc(Nc2nc(NCC3CCCO3)c3ccccc3n2)cc1 (configuration not stated) | . | / | . | 50 | .
Cc1cc(-c2ccccc2)nc2oc3c(c12)NC(=O)CN(c1ccccc1)C3=O | . | . | . | . | /
COc1nccc(NCc2ccccc2)c1C#N | . | . | . | . | /
Cc1scc(-c2n[nH]c(=S)n2Cc2ccccc2)c1C | . | . | . | / | /
COc1cc2c(cc1NC(=O)Nc1cccc(C)c1)oc1ccccc12 | . | . | . | 50.5 | .
SMILES | MT1-MMP act inh | Efflux pump mplx | sPLA2-III inh | TAG inh | H9c2 TAG conf
COc1ccc(C[C@H]2CN3C(=NC[C@@H]3Cc3ccc(O)cc3)N2CCNC(=O)c2ccc(C)c(Br)c2)cc1 | . | / | . | 61.8 | 49.4
CNC(=S)NNC(=O)c1cccn(Cc2ccc(Cl)c(Cl)c2)c1=O | . | . | . | / | /
CC(C)Sc1nnc(NC(=O)c2ccco2)s1 | . | . | . | 55 | .
O=C(Nc1nc2nc(-c3ccccc3)cc(-c3ccccc3)n2n1)c1ccco1 | . | . | . | 64.2 | .
COc1ccc(N)cc1-n1c(C)ccc1C | / | . | . | . | /
O=C1N=C(N2CCOCC2)S/C1=C/c1ccc(-c2ccc(F)cc2)o1 | . | . | . | 66.1 | 41.6
N#CC1=C(N)Oc2cc(Nc3ccccc3)ccc2C1c1ccncc1 (configuration not stated) | . | . | . | 57 | 83
CCOc1ccc(C2=Nc3ccccc3C(c3ccc(N4CCOCC4)cc3)=NN2)cc1 | . | . | . | 73.4 | 52.8
O=C(Cn1cc[n+](CC(=O)c2ccc(Cl)cc2Cl)c1)c1ccc(Cl)cc1Cl | . | . | . | 60.1 | 44.2
C[C@H]1[C@@H](NC(=O)C#Cc2ccccc2)CC[C@@]23CCCN2C(=O)CCC[C@@H]13 | / | / | . | / | /
CSc1ccc(/C=C/C(=O)c2ccc(NC(=O)Cc3ccccc3)cc2)cc1 | . | . | . | 59.1 | .
CCOC(=O)C1(Cc2ccc(OC)cc2)CCN(C(=O)c2cc(C)on2)CC1 | . | . | . | / | /
COc1ccc(NC(=O)N(C)[C@H]2C[C@H]3c4[nH]c5ccc(-c6ccc(OC)cc6)cc5c4CCN3C(=O)[C@H]2[C@H](C)O)cc1 | . | / | . | . | /
CCN(C(=O)COC(=O)CCOc1ccc(C(C)(C)C)cc1)c1c(N)n(Cc2ccccc2)c(=O)[nH]c1=O | . | / | . | . | /
N#Cc1ccc(C(=O)NC(=S)NC2CCCCC2)cc1 | . | . | . | . | /
COc1cc(-c2coc3c(C(=O)NCc4ccncc4)cccc23)ccc1O | . | / | . | . | /
CC(C)OC(=O)C1=CNCC(C)(C)c2c1[nH]c1cc(F)ccc21 | / | / | . | / | /
CC(C)(C)c1cc(NC(=O)C2(C)CCN2C(=O)C2(c3ccccc3)CCCC2)no1 (configuration not stated) | . | / | . | 52.9 | .
COc1ccc(-c2ccc3[nH]c4c(c3c2)CCN2C[C@@H]([C@H](C)OC(=O)Nc3cc(Cl)cc(Cl)c3)[C@@H](N(C)C(=O)Nc3cc(Cl)cc(Cl)c3)C[C@@H]42)cc1 | . | / | . | 73 | 84
CC1(C(=O)NCc2cccs2)Cc2c(-c3ccc4c(c3)OCO4)ccnc2O1 (configuration not stated) | . | / | . | 53.8 | 51.9
